Data published in ChEMBL document CHEMBL1143838, “Candida albicans and Candida dubliniensis respond differently to echinocandin antifungal agents in vitro” (2007).
Converted amounts (≈) assume the structure as drawn. The source made the active and inactive calls. No cut-off for these calls is given here. *1 amine or outer side, *2 acyl side, *3 side chain or, on linkers, in order; H or OH if unused. Where a SMILES comes first, the peptide text is derived from it. Bridges are numbered along the chain shown (N, C = ends). [ ]: non-standard residue; d: D form. The star is where a group is joined. pTerphenylCO(4''-OnC5H11) = CCCCCOc1ccc(-c2ccc(-c3ccc(C(=O)*)cc3)cc2)cc1; Orn(4R-OH,5R-OH) = O=C([C@H](C[C@@H](O)[C@@H](O)N[*:3])N[*:1])[*:2]; hTyr(3S-OH,4S-OH) = N[C@H](C(=O)O)[C@H](O)[C@@H](O)c1ccc(O)cc1; Pro(3S-OH,4S-Me) = C[C@H]1CN[C@H](C(=O)O)[C@H]1O; Hyp = O=C(O)[C@@H]1C[C@@H](O)CN1

Key:
[1] = tested on: Candida albicans; assay: Antifungal activity against Candida albicans T28 after 24 hrs by EUCAST test; format: functional
How it was run: (§1)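 EUCAST broth microdilution with aqueous doubling dilutions of drug. Inoculum grown overnight at 30°C in NGY, then added to MOPS-buffered RPMI 1640 with 2% glucose at an initial 10^5 yeasts/ml. Incubated 35°C for 24 h. MICs taken from triplicate spectrophotometric dose-response data as 50% and 80% growth-reduction endpoints.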

[2] = tested on: Candida albicans; assay: Antifungal activity against Candida albicans T32 after 24 hrs by CLSI M27-A test; format: functional
How it was run: (§2)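 CLSI M27-A broth microdilution with aqueous doubling dilutions of drug. Inoculum grown overnight at 30°C in NGY medium, then added to MOPS-buffered RPMI 1640 at an initial 10^3 yeasts/ml. Incubated 35°C for 24 h. MIC read visually as the lowest concentration giving a marked decrease in visible growth; paradoxical or trailing growth noted.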

[3] = tested on: Candida albicans; assay: Antifungal activity against Candida albicans NR2 after 24 hrs by EUCAST test; format: functional; how it was run: as §1
[4] = tested on: Candida albicans; assay: Antifungal activity against Candida albicans SC5314 after 24 hrs by CLSI M27-A test; format: functional; details: SC5314, 24 h; how it was run: as §2
[5] = tested on: Candida albicans; assay: Antifungal activity against Candida albicans SCS67023C after 24 hrs by CLSI M27-A test; format: functional; how it was run: as §2
[6] = tested on: Candida albicans; assay: Antifungal activity against Candida albicans SCS67023C after 24 hrs by EUCAST test; format: functional; how it was run: as §1
[7] = tested on: Candida albicans; assay: Antifungal activity against Candida albicans AM2003/0083 after 24 hrs by CLSI M27-A test; format: functional; how it was run: as §2
[8] = tested on: Candida albicans; assay: Antifungal activity against Candida albicans B06-341 after 24 hrs by CLSI M27-A test; format: functional; how it was run: as §2
[9] = tested on: Candida albicans; assay: Antifungal activity against Candida albicans HK04M102095 after 24 hrs by CLSI M27-A test; format: functional; how it was run: as §2
[10] = tested on: Candida albicans; assay: Antifungal activity against Candida albicans JIMS101103 after 24 hrs by CLSI M27-A test; format: functional, organism-based; how it was run: as §2
[11] = tested on: Candida albicans; assay: Antifungal activity against Candida albicans JIMS146204 after 24 hrs by CLSI M27-A test; format: functional; how it was run: as §2
[12] = tested on: Candida albicans; assay: Antifungal activity against Candida albicans NCPF6525 after 24 hrs by CLSI M27-A test; format: functional; how it was run: as §2
[13] = tested on: Candida albicans; assay: Antifungal activity against Candida albicans NR3 after 24 hrs by EUCAST test; format: functional; how it was run: as §1
[14] = tested on: Candida albicans; assay: Antifungal activity against Candida albicans CAI4RI after 24 hrs by CLSI M27-A test; format: functional; how it was run: as §2
[15] = tested on: Candida albicans; assay: Antifungal activity against Candida albicans CAI4RI after 24 hrs by EUCAST test; format: functional; how it was run: as §1
[16] = tested on: Candida albicans; assay: Antifungal activity against Candida albicans T25 after 24 hrs by CLSI M27-A test; format: functional; how it was run: as §2
[17] = tested on: Candida albicans; assay: Antifungal activity against Candida albicans T26 after 24 hrs by CLSI M27-A test; format: functional; how it was run: as §2
[18] = tested on: Candida albicans; assay: Antifungal activity against Candida albicans T26 after 24 hrs by EUCAST test; format: functional; how it was run: as §1
[19] = tested on: Candida albicans; assay: Antifungal activity against Candida albicans Y109 after 24 hrs by EUCAST test; format: functional; how it was run: as §1
[20] = tested on: Candida dubliniensis; assay: Antifungal activity against Candida dubliniensis 81/060 after 24 hrs by CLSI M27-A test; format: functional, organism-based; how it was run: as §2
[21] = tested on: Candida dubliniensis; assay: Antifungal activity against Candida dubliniensis 90/033 after 24 hrs by CLSI M27-A test; format: functional; how it was run: as §2
[22] = tested on: Candida dubliniensis; assay: Antifungal activity against Candida dubliniensis 910Aa after 24 hrs by EUCAST test; format: functional; how it was run: as §1
[23] = tested on: Candida dubliniensis; assay: Antifungal activity against Candida dubliniensis AMCC after 24 hrs by EUCAST test; format: functional; how it was run: as §1
[24] = tested on: Candida dubliniensis; assay: Antifungal activity against Candida dubliniensis Leic875 after 24 hrs by EUCAST test; format: functional
How it was run: (§3)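 Yeasts were grown overnight at 30°C in NGY, then inoculated at 10^5 yeasts/ml initial concentration into MOPS-buffered RPMI 1640 with 2% glucose containing aqueous doubling dilutions of drug. Plates were held at 35°C for 24 h. MICs came from triplicate spectrophotometric dose-response data at 50% and 80% growth-reduction endpoints. Trailing meant a >100-fold gap between these endpoints; paradoxical meant regrowth ≥5% above the curve minimum.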

[25] = tested on: Candida dubliniensis; assay: Antifungal activity against Candida dubliniensis Leic952 after 24 hrs by CLSI M27-A test; format: functional
How it was run: (§4)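 Broth microdilution with echinocandins as aqueous doubling dilutions. Yeasts were grown overnight at 30°C in NGY and seeded at 10^3 yeasts/ml initial concentration in MOPS-buffered RPMI 1640, then incubated at 35°C for 24 h. The MIC was read visually as the lowest concentration giving a marked decrease in visible growth; paradoxical or trailing growth was noted.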

[26] = tested on: Candida dubliniensis; assay: Antifungal activity against Candida dubliniensis SCS17154969-1 after 24 hrs by CLSI M27-A test; format: functional; how it was run: as §4
[27] = tested on: Candida dubliniensis; assay: Antifungal activity against Candida dubliniensis SCS17154969-1 after 24 hrs by EUCAST test; format: functional; how it was run: as §3
[28] = tested on: Candida dubliniensis; assay: Antifungal activity against Candida dubliniensis SCS59662 after 24 hrs by EUCAST test; format: functional; how it was run: as §3
[29] = tested on: Candida dubliniensis; assay: Antifungal activity against Candida dubliniensis ANSA 23a after 24 hrs by CLSI M27-A test; format: functional, organism-based; how it was run: as §4
[30] = tested on: Candida dubliniensis; assay: Antifungal activity against Candida dubliniensis FS after 24 hrs by CLSI M27-A test; format: functional; how it was run: as §4
[31] = tested on: Candida dubliniensis; assay: Antifungal activity against Candida dubliniensis IK after 24 hrs by CLSI M27-A test; format: functional; how it was run: as §4
[32] = tested on: Candida dubliniensis; assay: Antifungal activity against Candida dubliniensis IK after 24 hrs by EUCAST test; format: functional; how it was run: as §3
[33] = tested on: Candida dubliniensis; assay: Antifungal activity against Candida dubliniensis J930936 after 24 hrs by CLSI M27-A test; format: functional; how it was run: as §4
[34] = tested on: Candida dubliniensis; assay: Antifungal activity against Candida dubliniensis J930936 after 24 hrs by EUCAST test; format: functional; how it was run: as §3
[35] = tested on: Candida dubliniensis; assay: Antifungal activity against Candida dubliniensis J931021 after 24 hrs by CLSI M27-A test; format: functional; how it was run: as §4
[36] = tested on: Candida dubliniensis; assay: Antifungal activity against Candida dubliniensis SCSBB417709 after 24 hrs by CLSI M27-A test; format: functional; how it was run: as §4
[37] = tested on: Candida dubliniensis; assay: Antifungal activity against Candida dubliniensis SCSBB417709 after 24 hrs by EUCAST test; format: functional; how it was run: as §3
[38] = tested on: Candida dubliniensis; assay: Antifungal activity against Candida dubliniensis ST after 24 hrs by CLSI M27-A test; format: functional; how it was run: as §4
[39] = tested on: Candida dubliniensis; assay: Antifungal activity against Candida dubliniensis ST after 24 hrs by EUCAST test; format: functional; how it was run: as §3
[40] = tested on: Candida parapsilosis; assay: Antifungal activity against Candida parapsilosis ATCC 22019 after 24 hrs by CLSI M27-A test; format: functional; details: Lodderomyces parapsilosis, ATCC 22019, 24 h; how it was run: as §4

CCCCCOc1ccc(-c2ccc(-c3ccc(C(=O)N[C@H]4C[C@@H](O)[C@@H](O)NC(=O)[C@@H]5[C@@H](O)[C@@H](C)CN5C(=O)[C@H]([C@@H](C)O)NC(=O)[C@H]([C@H](O)[C@@H](O)c5ccc(O)cc5)NC(=O)[C@@H]5C[C@@H](O)CN5C(=O)[C@H]([C@@H](C)O)NC4=O)cc3)cc2)cc1 [ANIDULAFUNGIN] ({pTerphenylCO(4''-OnC5H11)}-[Orn(4R-OH,5R-OH)]T[Hyp][hTyr(3S-OH,4S-OH)]T[Pro(3S-OH,4S-Me)]; lactam 1-C)
MIC50 [1]: ≤ 0.032 µg/mL
MIC50 [2]: ≤ 0.032 µg/mL
MIC50 [3]: 0.25 µg/mL (≈ 0.219 µM)
MIC50 [4]: ≤ 0.032 µg/mL
MIC50 [5]: ≤ 0.032 µg/mL
MIC50 [6]: ≤ 0.032 µg/mL
MIC50 [7]: ≤ 0.032 µg/mL
MIC50 [8]: 0.13 µg/mL (≈ 0.114 µM)
MIC50 [9]: ≤ 0.032 µg/mL
Activity [10]: Active
MIC50 [11]: ≤ 0.032 µg/mL
MIC50 [12]: 0.13 µg/mL (≈ 0.114 µM)
MIC50 [13]: 1 µg/mL (≈ 0.877 µM)
MIC50 [14]: 0.5 µg/mL (≈ 0.438 µM)
MIC50 [15]: 0.25 µg/mL (≈ 0.219 µM)
MIC50 [16]: 1 µg/mL (≈ 0.877 µM)
MIC50 [17]: 1 µg/mL (≈ 0.877 µM)
MIC50 [18]: 0.5 µg/mL (≈ 0.438 µM)
MIC50 [19]: 0.13 µg/mL (≈ 0.114 µM)
Activity [20]: Active
MIC50 [21]: ≤ 0.032 µg/mL
MIC50 [22]: ≤ 0.032 µg/mL
MIC50 [23]: ≤ 0.032 µg/mL
MIC50 [24]: ≤ 0.032 µg/mL
MIC50 [25]: ≤ 0.032 µg/mL
MIC50 [26]: ≤ 0.032 µg/mL
MIC50 [27]: ≤ 0.032 µg/mL
MIC50 [28]: ≤ 0.032 µg/mL
Activity [29]: Active
MIC50 [30]: ≤ 0.032 µg/mL
MIC50 [31]: ≤ 0.032 µg/mL
MIC50 [32]: ≤ 0.032 µg/mL
MIC50 [33]: ≤ 0.032 µg/mL
MIC50 [34]: ≤ 0.032 µg/mL
MIC50 [35]: ≤ 0.032 µg/mL
MIC50 [36]: ≤ 0.032 µg/mL
MIC50 [37]: ≤ 0.032 µg/mL
MIC50 [38]: ≤ 0.032 µg/mL
MIC50 [39]: ≤ 0.032 µg/mL
MIC50 [40]: 0.5 µg/mL (≈ 0.438 µM)
